Source: the M2OR odorant receptor database

Legend:
Settings in all cases: stereoisomer not certain
UniProt Q8VG27 = target: T1, UniProt Q8VG27
T1 sequence (whole entry): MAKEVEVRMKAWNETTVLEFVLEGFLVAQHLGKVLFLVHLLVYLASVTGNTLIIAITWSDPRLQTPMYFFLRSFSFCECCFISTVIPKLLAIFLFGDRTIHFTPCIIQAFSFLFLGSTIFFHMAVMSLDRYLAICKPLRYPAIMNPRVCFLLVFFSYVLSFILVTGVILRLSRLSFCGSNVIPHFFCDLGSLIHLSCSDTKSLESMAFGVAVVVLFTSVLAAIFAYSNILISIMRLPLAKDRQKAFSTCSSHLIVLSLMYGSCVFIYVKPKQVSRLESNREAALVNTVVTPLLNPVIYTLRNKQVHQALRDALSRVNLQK
Procedure, shortened: (§1)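 Values were gathered from published papers (main text and supplementary material), with extra details requested from the original authors when needed, and checked for typos and inconsistencies. Each receptor–molecule pair is called responsive (active) if the original authors judged the measured signal statistically different from baseline, and non-responsive (inactive) otherwise. Assay methods varied by source, often transient mammalian cell-line luciferase assays. Recorded details include cell line, G-protein, co-transfected protein and tags.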

UniProt Q8VG53 = target: T2, UniProt Q8VG53
T2 sequence (whole entry): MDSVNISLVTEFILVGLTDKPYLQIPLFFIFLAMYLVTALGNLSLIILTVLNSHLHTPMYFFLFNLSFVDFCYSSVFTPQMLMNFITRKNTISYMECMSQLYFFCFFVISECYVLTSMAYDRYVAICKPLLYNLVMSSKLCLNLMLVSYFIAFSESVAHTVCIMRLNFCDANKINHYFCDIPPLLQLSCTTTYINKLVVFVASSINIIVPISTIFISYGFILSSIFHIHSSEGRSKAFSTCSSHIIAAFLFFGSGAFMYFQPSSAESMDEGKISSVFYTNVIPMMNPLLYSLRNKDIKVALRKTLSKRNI
Procedure, shortened: as §1

UniProt Q8VG64 = target: T3, UniProt Q8VG64
T3 sequence (whole entry): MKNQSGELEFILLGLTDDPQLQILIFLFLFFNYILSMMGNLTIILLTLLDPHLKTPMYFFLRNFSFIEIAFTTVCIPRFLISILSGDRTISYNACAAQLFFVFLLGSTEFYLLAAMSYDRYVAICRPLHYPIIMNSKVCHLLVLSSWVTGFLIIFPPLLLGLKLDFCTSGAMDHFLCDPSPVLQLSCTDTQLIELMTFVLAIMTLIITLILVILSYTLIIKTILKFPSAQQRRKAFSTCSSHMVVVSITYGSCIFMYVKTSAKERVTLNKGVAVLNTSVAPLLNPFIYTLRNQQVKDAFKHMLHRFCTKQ
Procedure, shortened: as §1

UniProt Q8VGB9 = target: T4, UniProt Q8VGB9
T4 sequence (whole entry): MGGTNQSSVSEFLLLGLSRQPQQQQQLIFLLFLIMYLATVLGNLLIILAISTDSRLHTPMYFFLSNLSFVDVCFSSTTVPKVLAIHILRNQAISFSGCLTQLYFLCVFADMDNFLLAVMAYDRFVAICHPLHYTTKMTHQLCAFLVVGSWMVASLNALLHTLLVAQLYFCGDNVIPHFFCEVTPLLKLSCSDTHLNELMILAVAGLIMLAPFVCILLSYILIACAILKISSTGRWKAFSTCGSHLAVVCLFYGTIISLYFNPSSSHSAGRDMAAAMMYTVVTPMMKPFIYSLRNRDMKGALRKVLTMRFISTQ
Procedure, shortened: as §1

UniProt Q8VG74 = target: UniProt Q8VG74
Chain of UniProt Q8VG74 (Q8VG74 as listed by the source): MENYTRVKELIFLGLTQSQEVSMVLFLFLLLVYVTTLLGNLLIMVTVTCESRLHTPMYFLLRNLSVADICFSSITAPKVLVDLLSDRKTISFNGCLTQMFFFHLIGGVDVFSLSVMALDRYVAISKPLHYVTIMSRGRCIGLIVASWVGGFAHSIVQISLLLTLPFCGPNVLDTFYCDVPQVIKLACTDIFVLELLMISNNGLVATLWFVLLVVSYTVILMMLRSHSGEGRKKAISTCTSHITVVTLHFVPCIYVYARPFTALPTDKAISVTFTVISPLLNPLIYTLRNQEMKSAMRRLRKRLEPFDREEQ
Procedure, shortened: as §1

UniProt Q8VGA9 = target: UniProt Q8VGA9
Chain of UniProt Q8VGA9 (Q8VGA9 as listed by the source): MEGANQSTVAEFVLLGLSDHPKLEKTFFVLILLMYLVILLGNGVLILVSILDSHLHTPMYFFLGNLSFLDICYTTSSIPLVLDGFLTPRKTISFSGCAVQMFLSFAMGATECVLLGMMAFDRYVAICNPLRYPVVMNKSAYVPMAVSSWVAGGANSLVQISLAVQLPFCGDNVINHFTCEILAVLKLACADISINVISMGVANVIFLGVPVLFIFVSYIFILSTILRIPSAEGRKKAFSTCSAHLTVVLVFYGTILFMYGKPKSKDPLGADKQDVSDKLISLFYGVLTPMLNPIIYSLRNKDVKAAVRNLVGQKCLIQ
Procedure, shortened: as §1

UniProt Q8VG28 = target: UniProt Q8VG28
Chain of UniProt Q8VG28 (Q8VG28 as listed by the source): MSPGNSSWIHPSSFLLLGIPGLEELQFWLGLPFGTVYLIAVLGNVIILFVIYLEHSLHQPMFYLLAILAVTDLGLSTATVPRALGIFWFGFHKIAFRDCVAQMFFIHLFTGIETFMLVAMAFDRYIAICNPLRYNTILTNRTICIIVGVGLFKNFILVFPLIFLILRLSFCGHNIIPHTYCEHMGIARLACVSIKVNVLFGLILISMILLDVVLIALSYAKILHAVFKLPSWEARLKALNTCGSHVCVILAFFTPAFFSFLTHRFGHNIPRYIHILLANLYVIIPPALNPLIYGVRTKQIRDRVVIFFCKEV
Procedure, shortened: as §1

UniProt Q8VG49 = target: T5, UniProt Q8VG49
T5 sequence (whole entry): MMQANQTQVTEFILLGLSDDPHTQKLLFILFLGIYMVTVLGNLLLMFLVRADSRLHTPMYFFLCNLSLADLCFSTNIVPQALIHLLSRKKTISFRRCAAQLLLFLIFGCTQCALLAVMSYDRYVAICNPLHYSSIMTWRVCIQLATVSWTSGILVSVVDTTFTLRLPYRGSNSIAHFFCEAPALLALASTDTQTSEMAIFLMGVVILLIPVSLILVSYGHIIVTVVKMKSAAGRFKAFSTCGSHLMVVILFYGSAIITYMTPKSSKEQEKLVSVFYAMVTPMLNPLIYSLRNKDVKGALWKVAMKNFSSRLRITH
Procedure, shortened: as §1

UniProt Q8VG77 = target: T6, UniProt Q8VG77
T6 sequence (whole entry): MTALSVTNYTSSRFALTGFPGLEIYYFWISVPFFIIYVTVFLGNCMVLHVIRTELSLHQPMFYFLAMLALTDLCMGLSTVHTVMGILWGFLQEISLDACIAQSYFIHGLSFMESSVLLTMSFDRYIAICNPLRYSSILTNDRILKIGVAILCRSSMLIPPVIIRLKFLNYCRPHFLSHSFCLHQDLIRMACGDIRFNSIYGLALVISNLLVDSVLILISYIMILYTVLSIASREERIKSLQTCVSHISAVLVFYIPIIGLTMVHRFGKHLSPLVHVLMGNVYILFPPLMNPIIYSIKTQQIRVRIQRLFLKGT
Procedure, shortened: as §1

UniProt Q8VG96 = target: T7, UniProt Q8VG96
T7 sequence (whole entry): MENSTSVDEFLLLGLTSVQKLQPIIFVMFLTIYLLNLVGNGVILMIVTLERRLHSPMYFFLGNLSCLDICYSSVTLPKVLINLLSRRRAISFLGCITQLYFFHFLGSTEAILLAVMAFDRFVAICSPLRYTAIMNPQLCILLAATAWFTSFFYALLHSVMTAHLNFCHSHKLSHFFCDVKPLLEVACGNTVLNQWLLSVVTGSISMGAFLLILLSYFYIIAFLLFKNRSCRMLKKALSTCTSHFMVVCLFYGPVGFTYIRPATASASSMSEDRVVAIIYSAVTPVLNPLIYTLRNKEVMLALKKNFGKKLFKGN
Procedure, shortened: as §1

Measured: odorant receptor agonist call

CNc1ccccc1C(=O)OC
inactive: UniProt Q8VG27 | UniProt Q8VG53 | UniProt Q8VG64 | UniProt Q8VGB9

O=C(O)C1CCC1
inactive: UniProt Q8VG27 | UniProt Q8VG53 | UniProt Q8VG64 | UniProt Q8VGB9

CCCCCCC(C)O (centres undefined)
inactive: UniProt Q8VG27 | UniProt Q8VG53 | UniProt Q8VG64 | UniProt Q8VGB9

CCCCCC(=Cc1ccccc1)C(OC)OC
inactive: UniProt Q8VG27 | UniProt Q8VG53 | UniProt Q8VG64 | UniProt Q8VGB9

O=C(O)CCCCCCCCC(=O)O
inactive: UniProt Q8VG27 | UniProt Q8VG53 | UniProt Q8VG64 | UniProt Q8VGB9

CSSCc1ccco1
inactive: UniProt Q8VG53 | UniProt Q8VG64 | UniProt Q8VGB9
active: UniProt Q8VG27

CCCC(C)C(=O)OCC (centres undefined)
inactive: UniProt Q8VG27 | UniProt Q8VG53 | UniProt Q8VG64 | UniProt Q8VGB9

CCCCCCCCCCCO
inactive: UniProt Q8VG27 | UniProt Q8VG53 | UniProt Q8VG64 | UniProt Q8VGB9

CCCCCC(C=O)=Cc1ccccc1
inactive: UniProt Q8VG27 | UniProt Q8VG53 | UniProt Q8VG64 | UniProt Q8VGB9

C=C1C2CCC(C2)C1(C)C (centres undefined)
inactive: UniProt Q8VG27 | UniProt Q8VG53 | UniProt Q8VG64 | UniProt Q8VGB9

COc1ccccc1
inactive: UniProt Q8VG27 | UniProt Q8VG53 | UniProt Q8VG64 | UniProt Q8VGB9

C=CC(=C)CCC=C(C)CCC=C(C)C
inactive: UniProt Q8VG27 | UniProt Q8VG53 | UniProt Q8VG64 | UniProt Q8VGB9

Cc1ccccc1OC(=O)C(C)C
inactive: UniProt Q8VG27 | UniProt Q8VG53 | UniProt Q8VG64 | UniProt Q8VGB9

CCCCCCCCOC=O
inactive: UniProt Q8VG27 | UniProt Q8VG53 | UniProt Q8VG64 | UniProt Q8VGB9

CC(=O)OCCc1ccccc1
inactive: UniProt Q8VG27 | UniProt Q8VG53 | UniProt Q8VG64 | UniProt Q8VGB9

CCc1nccnc1CC
inactive: UniProt Q8VG27 | UniProt Q8VG53 | UniProt Q8VG64 | UniProt Q8VGB9

CCOC(=O)C(C)CC (centres undefined)
inactive: UniProt Q8VG27 | UniProt Q8VG53 | UniProt Q8VG64 | UniProt Q8VGB9

CCCCCC(C)O (centres undefined)
inactive: UniProt Q8VG27 | UniProt Q8VG53 | UniProt Q8VG64 | UniProt Q8VGB9

CCc1ncc(C)nc1CC
inactive: UniProt Q8VG27 | UniProt Q8VG53 | UniProt Q8VG64 | UniProt Q8VGB9

CCC(C)c1nccnc1OC (centres undefined)
inactive: UniProt Q8VG27 | UniProt Q8VG53 | UniProt Q8VG64 | UniProt Q8VGB9

OCCc1ccccc1
inactive: UniProt Q8VG27 | UniProt Q8VG53 | UniProt Q8VG64 | UniProt Q8VGB9

CC(=O)C1(C)CC2=C(CCCC2(C)C)CC1C (centres undefined)
inactive: UniProt Q8VG27 | UniProt Q8VG53 | UniProt Q8VG64 | UniProt Q8VGB9

OCCCCCCCCCO
inactive: UniProt Q8VG27 | UniProt Q8VG53 | UniProt Q8VGB9
active: UniProt Q8VG64

CC=CC(=O)C1=C(C)CCCC1(C)C
inactive: UniProt Q8VG27 | UniProt Q8VG53 | UniProt Q8VG64 | UniProt Q8VGB9

CC1CC=CCCCCCCCCCC(=O)C1 (centres undefined)
inactive: UniProt Q8VG27 | UniProt Q8VG53 | UniProt Q8VG64 | UniProt Q8VGB9

C1CCOCC1
inactive: UniProt Q8VG27 | UniProt Q8VG53 | UniProt Q8VG64 | UniProt Q8VGB9

C=CC(C)=CCC=C(C)CCC=C(C)C
inactive: UniProt Q8VG27 | UniProt Q8VG53 | UniProt Q8VG64 | UniProt Q8VGB9

C=C(C)C1CC=C(C)CC1 (centres undefined)
inactive: UniProt Q8VG27 | UniProt Q8VG53 | UniProt Q8VG64 | UniProt Q8VGB9

CC(C)CS
inactive: UniProt Q8VG27 | UniProt Q8VG53 | UniProt Q8VG64 | UniProt Q8VGB9

CCC(C)O (centres undefined)
inactive: UniProt Q8VG27 | UniProt Q8VG53 | UniProt Q8VG64 | UniProt Q8VGB9

CC(C)=C1CCC(C)CC1=O (centres undefined)
inactive: UniProt Q8VG27 | UniProt Q8VG53 | UniProt Q8VG64 | UniProt Q8VGB9

Cc1c(C)c(C)c(C=O)c(C)c1C
inactive: UniProt Q8VG27 | UniProt Q8VG53 | UniProt Q8VG64 | UniProt Q8VGB9

CC1CCCCCCCCCCCCC(=O)C1 (centres undefined)
inactive: UniProt Q8VG74 | UniProt Q8VGA9

CCCCCCC(=O)[O-].[H+]
inactive: UniProt Q8VG28 | UniProt Q8VG49 | UniProt Q8VG77 | UniProt Q8VG96

Cc1ccc(C(C)C)cc1
inactive: UniProt Q8VG27 | UniProt Q8VG53 | UniProt Q8VG64 | UniProt Q8VGB9

CCc1occc(=O)c1O
inactive: UniProt Q8VG27 | UniProt Q8VG53 | UniProt Q8VG64 | UniProt Q8VGB9

COc1cnccn1
inactive: UniProt Q8VG27 | UniProt Q8VG53 | UniProt Q8VG64 | UniProt Q8VGB9

C1CCOC1
inactive: UniProt Q8VG27 | UniProt Q8VG53 | UniProt Q8VG64 | UniProt Q8VGB9

CCCO
inactive: UniProt Q8VG27 | UniProt Q8VG53 | UniProt Q8VG64 | UniProt Q8VGB9

CCCCCO
inactive: UniProt Q8VG28 | UniProt Q8VG49 | UniProt Q8VG77 | UniProt Q8VG96

CCCCCCCCCC=CC=O
inactive: UniProt Q8VG27 | UniProt Q8VG53 | UniProt Q8VG64 | UniProt Q8VGB9

CCCCCCCC(=O)[O-].[H+]
inactive: UniProt Q8VG49 | UniProt Q8VG77 | UniProt Q8VG96
active: UniProt Q8VG28

C=C(C)C1CCC2(C)OC2C1 (centres undefined)
inactive: UniProt Q8VG27 | UniProt Q8VG53 | UniProt Q8VG64 | UniProt Q8VGB9

O=C(OCc1ccccc1)c1ccccc1O
inactive: UniProt Q8VG27 | UniProt Q8VG53 | UniProt Q8VG64 | UniProt Q8VGB9

O=C(O)CCCCCC(=O)O
inactive: UniProt Q8VG28

CC(=O)OC1(C)CCC23CC1C(C)(C)C2CCC3C (centres undefined)
inactive: UniProt Q8VG27 | UniProt Q8VG53 | UniProt Q8VG64 | UniProt Q8VGB9

O=C(O)CCCBr
inactive: UniProt Q8VG28

CCCCCCC(C=O)=Cc1ccccc1
inactive: UniProt Q8VG27 | UniProt Q8VG53 | UniProt Q8VG64 | UniProt Q8VGB9
